Experimental data collected from several papers.
Lines come from different studies, so protocols differ.
Target: Tyrosine-protein kinase receptor TYRO3 (TYRO3, Homo sapiens, UniProt Q06418)
Sequence (Q06418 41-890, as in one of the studies): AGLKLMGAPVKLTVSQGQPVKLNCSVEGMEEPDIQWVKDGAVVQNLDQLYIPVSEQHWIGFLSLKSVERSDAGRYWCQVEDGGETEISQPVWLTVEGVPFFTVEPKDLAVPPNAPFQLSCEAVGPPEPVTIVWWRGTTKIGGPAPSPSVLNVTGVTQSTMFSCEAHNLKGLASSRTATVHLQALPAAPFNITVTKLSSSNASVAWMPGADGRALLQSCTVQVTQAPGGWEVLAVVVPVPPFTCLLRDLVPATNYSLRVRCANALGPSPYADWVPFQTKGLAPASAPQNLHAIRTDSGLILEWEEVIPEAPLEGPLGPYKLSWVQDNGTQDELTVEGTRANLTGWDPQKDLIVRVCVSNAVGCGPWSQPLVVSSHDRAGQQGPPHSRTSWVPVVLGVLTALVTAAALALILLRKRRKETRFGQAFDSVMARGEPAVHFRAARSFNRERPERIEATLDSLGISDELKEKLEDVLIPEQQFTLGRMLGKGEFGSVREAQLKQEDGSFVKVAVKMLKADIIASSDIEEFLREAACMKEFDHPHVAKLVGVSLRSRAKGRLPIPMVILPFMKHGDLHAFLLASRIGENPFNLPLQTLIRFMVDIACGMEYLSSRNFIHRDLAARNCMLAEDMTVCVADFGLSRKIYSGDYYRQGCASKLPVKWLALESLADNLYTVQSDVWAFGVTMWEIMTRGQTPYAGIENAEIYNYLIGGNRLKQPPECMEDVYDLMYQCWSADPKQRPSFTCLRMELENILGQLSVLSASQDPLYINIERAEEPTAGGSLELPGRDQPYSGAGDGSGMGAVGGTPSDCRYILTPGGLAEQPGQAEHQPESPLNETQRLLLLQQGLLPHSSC

Compound | assay | conditions | remaining binding
CN(C)c1nccc(-c2cnn3ncccc23)n1 | binding | 1 µM | 75%
C[C@@H](c1cccc(C#N)c1)n1cc(Cl)cc(C(N)=O)c1=N | cell-free assay, competition with immobilised ligand | 1 µM | 68%
O=C(c1ccc(Nc2ncc(Cl)c(-c3ccc(Cl)s3)n2)cc1)N1CCC(N2CCCC2)CC1 | binding, competition with immobilised ligand | 1 µM | 57%
COc1ccnn2ncc(-c3ccnc(N(C)C)n3)c12 | binding | 1 µM | 100%
FC(F)(F)Oc1cccc(-c2cnc3ccc(-c4ccncc4)nn23)c1 | cell-free assay, competition with immobilised ligand | 5 µM | 83%
CCc1ccccc1C(=O)Nc1n[nH]c2c(C)c(F)c(C3C(C#N)=C(C)N(C)C(C)=C3C#N)cc12 | cell-free assay, competition with immobilised ligand | 1 µM | 100%
CNC(=O)[C@@H]1CC[C@@H](n2c(-c3ccc4cnccc4c3)nc3ccc(C(=O)NCc4cccc(C(N)=O)c4)cc32)C1 | binding, competition with immobilised ligand | 1 µM | 100%
Cc1cnn2ncc(-c3ccnc(N(C)C)n3)c2c1 | binding | 1 µM | 100%
CNC(=O)c1ccc(Nc2ncc(C(F)(F)F)c(NCc3nccnc3N(C)S(C)(=O)=O)n2)cc1 | cell-free assay, competition with immobilised ligand | 0.1 µM | 100%
O=C(NCCCN1CCOCC1)c1ccc(Nc2ncc(Cl)c(-c3ccc(Cl)s3)n2)cc1 | binding, competition with immobilised ligand | 1 µM | 94%
C[C@H]1CCN(c2nccc(-c3cnn4ncccc34)n2)C1 | binding | 1 µM | 100%
O=C(NCCCN1CCOCC1)c1ccc(Nc2nccc(-c3cc4ccccc4s3)n2)cc1 | binding, competition with immobilised ligand | 1 µM | 90%
N[C@@H]1CCN(c2nccc(-c3cnn4ncccc34)n2)C1 | binding | 1 µM | 100%
CNCc1ccccc1-c1csc([C@H](C)Nc2nc(C)nc3cc(OC)c(OC)cc23)c1 | cell-free assay, competition with immobilised ligand | 1 µM | 100%
CN(C)c1nccc(-c2cnc3ncccn23)n1 | binding | 1 µM | 100%
COc1ccc2c(c1)O[C@@H](c1ccc(OC)c(OC)c1)C[C@H]2NC(=O)C1(c2ccc3c(c2)OC(F)(F)O3)CC1 | cell-free assay, competition with immobilised ligand | 1 µM | 97%
C[C@@H](c1ccc(-n2cnc3c(N)ncnc32)cc1)N1CCc2nn(C)c(Cc3ccccc3)c2C1=O | binding, competition with immobilised ligand | 0.1 µM | 100%
COc1cnc(Nc2cccc(S(N)(=O)=O)c2)nc1N1CCN(c2ccccc2)C(=O)C1 | binding, competition with immobilised ligand | 1 µM | 100%
CS(=O)(=O)NCC[C@H](NC(=O)c1cncc2c1cnn2-c1ccc(F)cc1)c1ccnc(S(C)(=O)=O)c1 | cell-free assay, competition with immobilised ligand | 1 µM | 94%
CN(c1nccc(-c2cnn3ncccc23)n1)C1CC1 | binding | 1 µM | 83%
Nc1c(C(=O)NCc2ccc(C(=O)NCCCC3CCCCC3)cc2)cnn1-c1ccccc1 | cell-free assay, competition with immobilised ligand | 0.1 µM | 100%
O=C(NCC1CCOCC1)c1n[nH]cc1NC(=O)c1c(F)cccc1F | binding, competition with immobilised ligand | 1 µM | 99%
